The source of these data is ChEMBL document CHEMBL1128250, “Structure-activity studies of 2,3,4,4a,5,9b-hexahydroindeno[1,2-c]pyridines as antispermatogenic agents for male contraception” (1995).

“And” between values parts separate entries of the source, which are not always exact repeats. Equal values may be shown once.

The test system of assay [1] is Mus musculus. Description: Effect on right testes weight after 1 hr of dosing was observed. The format is functional, Testis. The gist of the method: (§1)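 Male CD-1 outbred Swiss albino mice, single oral gavage in acetate buffer pH 5 (10 mL/kg), 3, 10 or 30 mg/kg, plus vehicle control. Killed on day 1, 3 or 14 after dosing (times are days, not hours). Testes removed, right and left weighed separately, sectioned for histology and scored on a 0–6 spermatogenic index. Body weight change recorded. Mean ± SEM, n = 5; p < 0.05 versus control.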

For assay [2], the system named is Mus musculus. Description: tested for its effect on spermatogenic index 3 days after single sub cutaneous dose (10 mg/kg). The format is functional. The gist of the method: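 CD-1 male mice, 5/dose, injected subcutaneously once (10 mL/kg) on day 0 in ethanol/Tween-20/water (3:7:90); vehicle and positive controls included. Killed by CO2 after 72 h; testes weighed and sectioned, with histology scored as a 0–6 spermatogenic index. Both read-outs given as % reduction from control; Dunnett's one-tailed t-test.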

For assay [3], the system named is Mus musculus. Description: Effect on left testes body weight single oral dose of 10 mg/kg was given and the change after 14 hr of dosing was observed. The format is functional, Testis. The gist of the method:
as §1

The test system of assay [4] is Mus musculus. Description: Effect on spermatogenic index single oral dose of 30 mg/kg was given and the change after 1 hr of dosing was observed. The format is functional. The gist of the method: as §1
For assay [5], the system named is Mus musculus. Description: Tested for its effect on testes weight 3 days after single oral dose (30 mg/kg). The format is functional, Testis. The gist of the method:
(§2)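 CD-1 outbred Swiss albino male mice, 5 per dose, single gavage on day 0 at 10 mL/kg. Vehicle was 0.15 M acetate buffer pH 5, ethanol/Tween-20/water (3:7:90), or 1% Tween-20 in water. CO2 euthanasia 72 h later. Testes weighed and histologically scored (spermatogenic index 0–6). Values are % reduction versus the assay's vehicle control. Positive control was 30 mg/kg of the parent compound. Significance by Dunnett's one-tailed t-test, p < 0.05.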

Assay [6] has as its system Mus musculus. Description: Tested for its effect on spermatogenic index 3 days after single sub cutaneous dose (10 mg/kg). The format is functional. The gist of the method: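 Single subcutaneous injection, 10 mL/kg, to male CD-1 mice (5 per dose) in ethanol/Tween-20/water (3:7:90, v/v/v) on day 0. Mice were killed at 72 h; testes were weighed and histology scored for spermatogenic index (0–6). Results are % reduction from the vehicle control, with a 30 mg/kg positive control group. Dunnett's one-tailed t-test.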

The subject of assay [7] is Mus musculus. Description: Effect on left testes body weight a single oral dose of 3 mg/kg was given and the change after 1 h of dosing was observed. The format is functional, Testis. The gist of the method:
as §1

The subject of assay [8] is Mus musculus. Description: Tested for its effect on mouse testes weight 3 days after single oral dose (10 mg/kg). The format is functional, Testis. The gist of the method:
as §2

The subject of assay [9] is Mus musculus. Description: Tested for its effect on spermatogenic index 3 days after single oral dose (10 mg/kg). The format is functional. The gist of the method:
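Male CD-1 (ICR) mice, 7 weeks old on arrival, 5 per dose, single gavage of 10 mL/kg on day 0. Vehicle was 0.15 M acetate buffer pH 5, ethanol/Tween-20/water 3:7:90, or 1% Tween-20. Mice were killed with CO2 at 72 h and testes weighed and scored for spermatogenic index (0–6 scale). Results are % reduction versus the vehicle control. Dunnett's one-tailed t-test.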

Assay [10] relates to Mus musculus. Description: tested for its effect on testes weight 3 days after single oral dose (30 mg/kg). The format is functional, Testis. The gist of the method: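 Male CD-1 (ICR)BR outbred Swiss albino mice, 5/dose, given one oral gavage dose (10 mL/kg) on day 0 in 0.15 M acetate buffer pH 5, ethanol/Tween-20/water (3:7:90), or 1% Tween-20 in water; vehicle and positive-control groups in each assay. Killed by CO2 72 h later; testes weighed. Expressed as % reduction versus vehicle control; Dunnett's one-tailed t-test.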

In assay [11] the test system is Mus musculus. Description: Effect on right testes body weight single oral dose of 10 mg/kg was given and the change after 14 h of dosing was observed. The format is functional, Testis. The gist of the method: as §1
The subject of assay [12] is Mus musculus. Description: Tested for its effect on testes weight 3 days after single oral dose (90 mg/kg). The format is functional, Testis. The gist of the method: as §2
For assay [13], the system named is Mus musculus. Description: Tested for its effect on mouse testes weight 3 days after single sub cutaneous dose (5 mg/kg). The format is functional, Testis. The gist of the method:
(§3)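 CD-1 outbred Swiss albino male mice, 5 per dose, single subcutaneous injection on day 0 at 10 mL/kg in ethanol/Tween-20/water (3:7:90). Killed 72 h later. Testes weighed and scored for spermatogenic index (0–6). Results are % reduction versus vehicle control. Each assay included a 30 mg/kg positive control. Dunnett's one-tailed t-test, p < 0.05. Oral versus sc route compared by ANOVA.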

The subject of assay [14] is Mus musculus. Description: Tested for its effect on spermatogenic index 3 days after single oral dose (30 mg/kg),. The format is functional. The gist of the method: as §2
The test system of assay [15] is Mus musculus. Description: Tested for its effect on testes weight 3 days after single sub cutaneous dose (10 mg/kg). The format is functional, Testis. The gist of the method: as §3
For assay [16], the species on record is Mus musculus. Description: Tested for its effect on spermatogenic index 3 days after single sub cutaneous dose. The format is functional. The gist of the method: as §3
The test system of assay [17] is Mus musculus. Description: Effect on right testes weight single oral dose of 10 mg/kg was given and the change after 1 hr of dosing was observed. The format is functional, Testis. The gist of the method: as §1
Assay [18] concerns Mus musculus. Description: Effect on left testes body weight single oral dose of 3 mg/kg was given and the change after 3 hr of dosing was observed. The format is functional, Testis. The gist of the method:
as §1

With `CCN1CC[C@H]2[C@H](c3ccc(C)cc3)c3cc(C)ccc3[C@H]2C1.Cl`, the “Change in body weight” value in the assay on Mus musculus [1] worked out at 3.22 g. Moreover, the Reduction is 41% in the assay on Mus musculus [2]; 10% in the assay on Mus musculus [5]; 0% and 10% in the assay with Mus musculus [6]; 10% in the assay with Mus musculus [8]; 31% in the assay on Mus musculus [9]; 43% with Mus musculus [10]. Further, the Reduction is reported as 4% in the assay on Mus musculus [12]; 5% with Mus musculus [13]; 9% in the assay with Mus musculus [14]; -11% with Mus musculus [15]; 0% in the assay listed under Mus musculus [16]. Further, the Testes weight with Mus musculus [3] stood at 101.6 mg; in the assay on Mus musculus [7], 96.9 mg; with Mus musculus [11], 104.8 mg; in the assay with Mus musculus [17] it was 88.2 mg; in the assay on Mus musculus [18] it was 106.1 mg. In addition, the Spermatogenic index in the assay on Mus musculus [4] amounted to 4.4; with Mus musculus [17] it was 4.
